According to the EternaBench riboswitch data:

Tested on: MS2 coat protein
Assay: apparent Kd, MS2 coat protein; higher = weaker binding; RNA-MaP array; FMN 200 µM where present
How it was run: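 SNAP-549-labelled MS2 coat protein, doubled from 0.7 or 1.5 nM to 3 µM, was titrated over designs transcribed by stalled E. coli RNA polymerase on Illumina sequencing-chip clusters. Titrations were run without and then with constant ligand in 100 mM Tris-HCl pH 7.5, 80 mM KCl, 4 mM MgCl2, BSA, DTT, yeast tRNA and Tween-20. The apparent Kd is the median of filtered per-cluster fits to green signal normalised to red-channel RNA signal and control-cluster median Fmax.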

[1] = designed as: OFF switch for flavin mononucleotide, no ligand
[2] = ligand present: flavin mononucleotide, designed as: OFF switch for flavin mononucleotide
[3] = designed as: ON switch for flavin mononucleotide, no ligand
[4] = ligand present: flavin mononucleotide, designed as: ON switch for flavin mononucleotide

Sequence: UCAUACGAUGAGGAUAUCUCCGUUAAAGUAUGUAGAGAAGGCGUUACAUGAGGAUCACCCAUGUUUGUGGGCAG
- apparent Kd [1]: 304 nM
- apparent Kd [2]: 385 nM

Sequence: UGGCGCAACAGAGGAUAUGCAUAGGCUGCCUUACAUGAGGAUCACCCAUGUGCAGAAGGCUGUUGCCAUUACAAGCGCACUAAU
- apparent Kd [1]: 118 nM
- apparent Kd [2]: 402 nM

Sequence: CAUGUGAGCGAGGAUAUUUUACGGGAAACUUUCAGAGAAGGCGCUACAUGAGGAUCACCCAUGUCCGUCAGUCC
- apparent Kd [1]: 41.7 nM
- apparent Kd [2]: 94.8 nM

Sequence: AACGCUAGACUAGGAUAUCGUUUACAUGAGGAUCACCCAUGUAAAGGGUAUUGUCGUCAUACGAACGAGAAGGAGUCGGUAAAU
- apparent Kd [1]: 10.4 nM
- apparent Kd [2]: 26.5 nM

Sequence: UAUAUAUAGUAAGGAUAUGUAUAUAUUUUAUUAACAGAAGGUACUGACAUGAGGAUCACCCAUGUUUUAGUGUGGGCAUGUAGA
- apparent Kd [1]: 76.7 nM
- apparent Kd [2]: 100 nM

Sequence: ACAUAGUAAGGAUAUGCUGCUCGUCACUUGCGUGAUGAGUAGCAGAAGGUACAUGAGGAUCACCCAUGUAAAAA
- apparent Kd [1]: 25.3 nM
- apparent Kd [2]: 19.1 nM

Sequence: GUCAGCUCGUGAGGAUAUACAUCACUGCUUCGGCAGUGUAUUAAAAUAACAUGAGGAUCACCCAUGUAGAAGGCACGAGCUGAU
- apparent Kd [1]: 4.69 nM
- apparent Kd [2]: 5.51 nM

Sequence: AAGAUGUGAGGAUAUCACGAGAGCGUCAAACGGACACUCUCUGAGAAGGCACAUGAGGAUCACCCAUGUCCAAA
- apparent Kd [1]: 57.2 nM
- apparent Kd [2]: 295 nM

Sequence: AUUGUGUGAGGAUAUUAGUAGUAGAUGAAUGGAGUUGUGGCUGAGAAGGCACAUGAGGAUCACCCAUGUUCCUU
- apparent Kd [1]: 22.3 nM
- apparent Kd [2]: 25.9 nM

Sequence: GCCAUCGCAUGAGGAUAUAAAAUUAUAAUUAAAUUAGAAGGCAUGUCAUAAGACAUGAGGAUCACCCAUGUAGUUAAGAUGGCA
- apparent Kd [3]: 483 nM
- apparent Kd [4]: 132 nM

Sequence: AAGGUGUAAGGAUAUGCUGCUCGUCACUUGCGUGAUGAGUAGCAGAAGGUACAUGAGGAUCACCCAUGUAAAGA
- apparent Kd [1]: 32.5 nM
- apparent Kd [2]: 38.2 nM

Sequence: UUAAAUCAUGUAGGAUAUGCAUGGCGAAGCUACGCAGAAGGACAUGAGGAUCACCCAUGUCUCUCCGUCUGCGUACAGACGGAG
- apparent Kd [1]: 24.6 nM
- apparent Kd [2]: 155 nM

Sequence: AAUAAACUCACAGGAUAUAGCAGAUGUCGCGUGAACUUACAGGCGACGAUGCUAGAAGGGUGACCACAUGAGGAUCACCCAUGU
- apparent Kd [3]: 1200 nM
- apparent Kd [4]: 142 nM

Sequence: AAGAAGUGAGGAUAUGCUGCUCGUCACUUGCGUGAUGAGUAGCAGAAGGCACAUGAGGAUCACCCAUGUGGAAA
- apparent Kd [1]: 31.3 nM
- apparent Kd [2]: 43.1 nM

Sequence: CUAGCUAUCGGAGGAUAUCCUCAGCGGAAACGCACAUGAGGAUCACCCAUGUAAAUAAAUAAUUUGGAGAAGGCCGAUAGCUAG
- apparent Kd [3]: 294 nM
- apparent Kd [4]: 19.2 nM

Sequence: AGUAAGAUGCAGAAGGUGUUAGCUAGAGCUACGACAUGAGGAUCACCCAUGUAAAACCGCCCGUACAAGGAUAUGCAUCUUACA
- apparent Kd [3]: 6.12 nM
- apparent Kd [4]: 5.54 nM

Sequence: UCAGGCUUCGAGAAGGACAUGAGGAUCACCCAUGUGCGUGUGAAGCAGCCAAAAGGCUGCAUCAUGUAGGAUAUCGGAGUCUGC
- apparent Kd [1]: 81.8 nM
- apparent Kd [2]: 552 nM

Sequence: CUUUUGUGAGGAUAUUAGUAGUUAAUAAAUAAAAUUACUACUGAGAAGGCACAUGAGGAUCACCCAUGUUCCUC
- apparent Kd [1]: 31.5 nM
- apparent Kd [2]: 226 nM

Sequence: AGUUGGCGAGGAUAUACAUGAGGAUCACCCAUGUGAGAGAAUAAAGUGAGGAAGAAAAGUAGAAGGCGCUGACA
- apparent Kd [1]: 47.8 nM
- apparent Kd [2]: 154 nM

Sequence: AUCAGCUCGUCAGGAUAUACGUCACUGCUUCGGCAGUGUGGUAAGAUCACAUGAGGAUCACCCAUGUAGAAGGGACGAGCUGAG
- apparent Kd [1]: 13.2 nM
- apparent Kd [2]: 260 nM

Sequence: GGUUGACAAAGUCAACCAUAACGAACAUGAGGAUCACCCAUGUAGGAUAUGCUACUCAAAGAGUAGCAGAAGGACAUGUGUCUU
- apparent Kd [1]: 32.6 nM
- apparent Kd [2]: 161 nM

Sequence: AGGUACCAUGUUAGGAUAUCACUGACUAACGUCGCUGAGAAGGAACAUGAGGAUCACCCAUGUGCCGGGCUCUU
- apparent Kd [1]: 20.9 nM
- apparent Kd [2]: 50.8 nM

Sequence: AGCCUACAUGAGGAUCACCCAUGUCAGGAUAUCUCGCAACGUGUCAAGUUCACGUCGCAGAGAAGGGACUCGGG
- apparent Kd [1]: 55.7 nM
- apparent Kd [2]: 54 nM

Sequence: AAACACGGACAUGAGGAUCACCCAUGUGGCGAAAGCCUUGGGAGAAGGCCGAUAGCAAAGCUAUCGGAGGAUAUCCAUACCGUG
- apparent Kd [3]: 19.8 nM
- apparent Kd [4]: 7.72 nM

Sequence: CAUACAGUAGUUAGGAUAUUGCAACGUAUACGGAUCGAGAAGGGACAUGAGGAUCACCCAUGUAGAUUGUAAAG
- apparent Kd [1]: 37.6 nM
- apparent Kd [2]: 30.7 nM

Sequence: CAUGAUUGACGAGGAUAUUGUUCUACAUGGCGACGAGAAGGCGUCUGUCACAUGAGGAUCACCCAUGUGAGUCUGGUGAAUGAG
- apparent Kd [1]: 36.5 nM
- apparent Kd [2]: 33.4 nM

Sequence: GAGCACUGAUAAUAAUGUAGAAAUACAUGAGGAUCACCCAUGUAGGAUAUCGUCAGGAAUACUGACGAGAAGGACAUACAGUGC
- apparent Kd [1]: 15.7 nM
- apparent Kd [2]: 25.5 nM

Sequence: CAGUCUACAGGAUAUACAUGAGGAUCACCCAUGUAAAUUCACUUUCAGUAGUCUACAUGUAGAAGGGUAGACUG
- apparent Kd [1]: 21.3 nM
- apparent Kd [2]: 40.3 nM

Sequence: CCAGCAAAAGUGAGGAUAUGCUGGUCCUUGGAUCAGCAGAAGGCACAUGAGGAUCACCCAUGUCGUGGAGCUGG
- apparent Kd [1]: 26.2 nM
- apparent Kd [2]: 55.3 nM

Sequence: GAGUCGAGUAAUAAAUAAGAUCUACAUGAGGAUCACCCAUGUAAGGAUAUGCAGUGGAAUACACUGCAGAAGGUACAUCUCGAC
- apparent Kd [1]: 15.1 nM
- apparent Kd [2]: 33.4 nM

Sequence: ACAUAAAUUCGAGGAUAUCGGUGAUAUAAUUUACGAGAAGGCGAUAAAAGUUGUAAACUUAUAGACAUGAGGAUCACCCAUGUA
- apparent Kd [3]: 34.8 nM
- apparent Kd [4]: 34 nM

Sequence: ACAUGAGGAUCACCCAUGUUACGAACAUGAGGAUCACCCAUGUAGGAUAUGCUACUCAAAGAGUAGCAGAAGGACAUGUGCCUU
- apparent Kd [1]: 1090 nM
- apparent Kd [2]: 559 nM

Sequence: AAAUCAGCAGGAUAUGCGAUGUUGUGCUAGAUAGCGGGACCACAUGAGGAUCACCCAUGUAGAAGGGCUAGAUA
- apparent Kd [1]: 51.4 nM
- apparent Kd [2]: 18.9 nM

Sequence: CCGCAAAAUGAGGAUAUCGUAUCGGAUACGAUACGAGAAGGCGUAACAUGAGGAUCACCCAUGUGUCCUAGCGG
- apparent Kd [1]: 14.3 nM
- apparent Kd [2]: 17.2 nM

Sequence: GGACCGUGAAGAGUUGGCGGUCGGCAGGAUAUGACAUGAGGAUCACCCAUGUGAACUCCAUUGGGUCAGAAGGGCCACGACACA
- apparent Kd [1]: 37.5 nM
- apparent Kd [2]: 108 nM

Sequence: AUGGACGUCGUAGGAUAUGUAGGAUUCUCGUACAUGAGGAUCACCCAUGUUGACGUCAAGGUCGGACAGAAGGGCGGUGUCUAU
- apparent Kd [3]: 584 nM
- apparent Kd [4]: 65.4 nM
